Laboratory results reported in ChEMBL document CHEMBL4689842, “EUbOPEN Chemogenomics Library wave 1” (2021).

Test system: U2OS
Test: Multiplex assay against U2OS
Format: toxicity, cell-based
Settings: human
Summary of the method: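 At seeding, live cells were stained with Hoechst33342, BioTracker Green Microtubule Cytoskeleton Dye, MitoTracker Red and Annexin V Alexa Fluor 680. After compound addition they were imaged on a CQ1 microscope at 37°C and 5% CO2, and CellPathfinder machine-learning gating sorted them into Hoechst high-intensity objects or normal cells, with normal cells further split into healthy, pyknosed or fragmented nuclei and pyknosed cells into mitotic or apoptotic. Tubulin, mitochondrial-mass and membrane-permeability phenotypes are given as per cents of cells with healthy nuclei.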

[1] = 12 h, 1 µM, compound concentration 1 uM, replicate 1
[2] = 12 h, 1 µM, compound concentration 1 uM, replicate 2
[3] = 12 h, 10 µM, compound concentration 10 uM, replicate 1
[4] = 12 h, 10 µM, compound concentration 10 uM, replicate 2
[5] = 24 h, 1 µM, compound concentration 1 uM, replicate 1
[6] = 24 h, 1 µM, compound concentration 1 uM, replicate 2
[7] = 24 h, 10 µM, compound concentration 10 uM, replicate 1
[8] = 24 h, 10 µM, compound concentration 10 uM, replicate 2

Cl.Cn1c2c(c3ccc(Cl)c(Cl)c31)C(C#N)C1(CCNCC1)NC2=O (configuration not stated)
Population Apoptotic (%) [1]: 30%
Population Fragmented Nuclei (%) [1]: 2%
Population Healthy Nuclei (%) [1]: 90%
Population Hoechst High Intensity Objects (%) [1]: 1%
Population Mitochondria Different-Phenotype (%) [1]: 14%
Population Mitotic Cells (%) [1]: 69%
Population Normal (%) [1]: 98%
Population Pyknosed Nuclei (%) [1]: 7%
Population Tubulin-Different-Phenotype (%) [1]: 19%
Total Cell Count [1]: 137
Population Apoptotic (%) [2]: 0%
Population Fragmented Nuclei (%) [2]: 4%
Population Healthy Nuclei (%) [2]: 94%
Population Hoechst High Intensity Objects (%) [2]: 13%
Population Membrane Permeable-Phenotype (%) [2]: 9%
Population Mitochondria Different-Phenotype (%) [2]: 36%
Population Mitotic Cells (%) [2]: 100%
Population Normal (%) [2]: 86%
Population Pyknosed Nuclei (%) [2]: 0%
Population Tubulin-Different-Phenotype (%) [2]: 38%
Total Cell Count [2]: 159
Population Apoptotic (%) [3]: 56%
Population Fragmented Nuclei (%) [3]: 20%
Population Healthy Nuclei (%) [3]: 20%
Population Hoechst High Intensity Objects (%) [3]: 3%
Population Membrane Permeable-Phenotype (%) [3]: 53%
Population Mitochondria Different-Phenotype (%) [3]: 80%
Population Mitotic Cells (%) [3]: 43%
Population Normal (%) [3]: 96%
Population Pyknosed Nuclei (%) [3]: 58%
Population Tubulin-Different-Phenotype (%) [3]: 96%
Total Cell Count [3]: 183
Population Apoptotic (%) [4]: 61%
Population Fragmented Nuclei (%) [4]: 22%
Population Healthy Nuclei (%) [4]: 27%
Population Hoechst High Intensity Objects (%) [4]: 24%
Population Membrane Permeable-Phenotype (%) [4]: 36%
Population Mitochondria Different-Phenotype (%) [4]: 90%
Population Mitotic Cells (%) [4]: 38%
Population Normal (%) [4]: 75%
Population Pyknosed Nuclei (%) [4]: 49%
Population Tubulin-Different-Phenotype (%) [4]: 95%
Total Cell Count [4]: 123
Population Apoptotic (%) [5]: 40%
Population Fragmented Nuclei (%) [5]: 4%
Population Healthy Nuclei (%) [5]: 88%
Population Hoechst High Intensity Objects (%) [5]: 1%
Population Membrane Permeable-Phenotype (%) [5]: 5%
Population Mitochondria Different-Phenotype (%) [5]: 13%
Population Mitotic Cells (%) [5]: 60%
Population Normal (%) [5]: 98%
Population Pyknosed Nuclei (%) [5]: 6%
Population Tubulin-Different-Phenotype (%) [5]: 26%
Total Cell Count [5]: 129
Population Apoptotic (%) [6]: 75%
Population Fragmented Nuclei (%) [6]: 3%
Population Healthy Nuclei (%) [6]: 93%
Population Hoechst High Intensity Objects (%) [6]: 10%
Population Membrane Permeable-Phenotype (%) [6]: 8%
Population Mitochondria Different-Phenotype (%) [6]: 29%
Population Mitotic Cells (%) [6]: 25%
Population Normal (%) [6]: 89%
Population Pyknosed Nuclei (%) [6]: 2%
Population Tubulin-Different-Phenotype (%) [6]: 31%
Total Cell Count [6]: 157
Population Apoptotic (%) [7]: 85%
Population Fragmented Nuclei (%) [7]: 37%
Population Healthy Nuclei (%) [7]: 10%
Population Hoechst High Intensity Objects (%) [7]: 16%
Population Membrane Permeable-Phenotype (%) [7]: 92%
Population Mitochondria Different-Phenotype (%) [7]: 100%
Population Mitotic Cells (%) [7]: 14%
Population Normal (%) [7]: 83%
Population Pyknosed Nuclei (%) [7]: 52%
Population Tubulin-Different-Phenotype (%) [7]: 92%
Total Cell Count [7]: 231
Population Apoptotic (%) [8]: 76%
Population Fragmented Nuclei (%) [8]: 33%
Population Healthy Nuclei (%) [8]: 17%
Population Hoechst High Intensity Objects (%) [8]: 30%
Population Membrane Permeable-Phenotype (%) [8]: 75%
Population Mitochondria Different-Phenotype (%) [8]: 91%
Population Mitotic Cells (%) [8]: 23%
Population Normal (%) [8]: 69%
Population Pyknosed Nuclei (%) [8]: 49%
Population Tubulin-Different-Phenotype (%) [8]: 91%
Total Cell Count [8]: 164
